Each structure is given as a SMILES string. Calls of active or inactive are those of the source. The calls are words filed in the database; no cut-off is given here.

Series [1] in a line: Drug metabolism in Sprague-Dawley rat plasma assessed as 1-(2'-hydroxy-5'-(1-hydroxyallyl)-6-((2S,3R,4S,5S,6R)-3,4,5-trihydroxy-6-(hydroxymethyl)tetrahydro-2H-pyran-2-yloxy)biphenyl-3-yl)prop-2-en-1-one formation at 100 mg/kg, po by UPLC-IT-TOF-MS analysis. As to conditions: in vivo. In kind it is ADME, organism-based. The essentials:
(§1)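 Rats (n = 6) housed in metabolic cages received 100.0 mg/kg orally; controls received 0.5% CMC-Na. Plasma, urine and faeces were collected and analyzed by LC-IT-TOF-MS on a C18 column at 30 °C. Gradient 5–100% acetonitrile with 0.05% formic acid over 18 min at 0.2 mL/min; positive and negative ion MS/MS.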

The nature of series [2]: Drug metabolism in Sprague-Dawley rat plasma assessed as 5'-(1-hydroxyallyl)-5-(1-hydroxypropyl)-2'-((2S,3R,4S,5S,6R)-3,4,5-trihydroxy-6-(hydroxymethyl)tetrahydro-2H-pyran-2-yloxy)biphenyl-2-yl hydrogen sulfate formation at 100 mg/kg, po by UPLC-IT-TOF-MS analysis. In kind it is ADME, organism-based. Conditions: in vivo. A digest of the protocol: as §1
A short description of series [3]: Drug metabolism in Sprague-Dawley rat plasma assessed as (2S,3S,4S,5R,6S)-6-(5,5'-diallyl-2'-methoxybiphenyl-2-yloxy)-3,4,5-trihydroxytetrahydro-2H-pyran-2-carboxylic acid formation at 100 mg/kg, po by UPLC-IT-TOF-MS analysis. As to conditions: in vivo. In kind it is ADME, organism-based. A digest of the protocol: as §1
The target of series [4] is T1, Melatonin receptor type 1B (Homo sapiens) (UniProt P49286).
T1 sequence (whole entry): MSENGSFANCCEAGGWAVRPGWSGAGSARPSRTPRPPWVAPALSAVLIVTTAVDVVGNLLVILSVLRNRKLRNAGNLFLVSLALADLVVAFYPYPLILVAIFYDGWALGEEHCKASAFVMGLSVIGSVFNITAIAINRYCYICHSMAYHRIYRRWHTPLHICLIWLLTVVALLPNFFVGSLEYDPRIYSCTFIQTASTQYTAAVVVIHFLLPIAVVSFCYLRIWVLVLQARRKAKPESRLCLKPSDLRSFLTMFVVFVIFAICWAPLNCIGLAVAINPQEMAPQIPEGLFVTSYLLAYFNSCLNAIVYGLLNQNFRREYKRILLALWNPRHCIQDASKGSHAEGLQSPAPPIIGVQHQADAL
Description: Agonist activity at human MT2 receptor expressed in HEK293 cells at 1 mM after 24 hrs by Fluo-8 dye-based calcium assay relative to control. In kind it is functional, cell-based. The essentials: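 Fluo-8 calcium assay in HEK293 cells stably expressing human MT1 or MT2, seeded 4×10^4/well and incubated 24 h. Compounds tested at 1.00 mM, agomelatine positive control at 3.33 µM; fluorescence at ex 485/em 525 nm. Agonism expressed as mean ± SD, n = 3.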

Series [5] can be described thus: Drug metabolism in Sprague-Dawley rat urine assessed as (2S,3S,4S,5R,6S)-3,4,5-trihydroxy-6-(5-(1-hydroxyallyl)-5'-(2-hydroxypropyl)-2'-methoxybiphenyl-2-yloxy)tetrahydro-2H-pyran-2-carboxylic acid formation at 100 mg/kg, po by UPLC-IT-TOF-MS analysis. It is filed as ADME, organism-based. As to conditions: in vivo. The essentials:
(§2)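 Male/unspecified SD rats (n = 6) housed individually in metabolic cages, dosed orally at 100.0 mg/kg; controls given 0.5% CMC-Na orally. Plasma, urine and faeces collected. LC-IT-TOF-MS on C18 column at 30 °C, formic acid (0.05%) water/acetonitrile gradient 5–100% B over 18 min, 0.2 mL/min; positive and negative ion modes with automatic MS/MS.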

A short description of series [6]: Drug metabolism in Sprague-Dawley rat urine assessed as 2S,3S,4S,5R,6S)-6-(5,5'-diallyl-2'-((2S,3R,4S,5S,6R)-3,4,5-trihydroxy-6-(hydroxymethyl)tetrahydro-2H-pyran-2-yloxy)biphenyl-2-yloxy)-3,4,5-trihydroxytetrahydro-2H-pyran-2-carboxylic acid formation at 100 mg/kg, po by UPLC-IT-TOF-MS analysis. In kind it is ADME, organism-based. Conditions: in vivo. A digest of the protocol:
as §2

The nature of series [7]: Drug metabolism in Sprague-Dawley rat plasma assessed as 1-(5'-allyl-2'-hydroxy-6-((2S,3R,4S,5S,6R)-3,4,5-trihydroxy-6-(hydroxymethyl)tetrahydro-2H-pyran-2-yloxy)biphenyl-3-yl)prop-2-en-1-one formation at 100 mg/kg, po by UPLC-IT-TOF-MS analysis. It is filed as ADME, organism-based. As to conditions: in vivo. A digest of the protocol: as §1
Series [8] has as its system Mus musculus. Put plainly: Effect on 5-hydroxytryptamine level in Kunming mouse hypothalamus at 40 mg/kg, po treated for 7 days by HPLC-ECD analysis. In kind it is functional, organism-based. The essentials: (§3)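 Male Kunming mice (18–20 g) given vehicle or 40 mg/kg for 7 days, then killed by cervical dislocation. Frontal cortex, hippocampus, striatum, hypothalamus and thalamus dissected on ice, homogenized in ice-cold 0.2 M perchloric acid with 0.1 mM EDTA, centrifuged 15,000 rpm, 20 min, 4 °C. Supernatant analysed by HPLC-ECD at +0.50 V; phosphate/octanesulfonate mobile phase pH 3.0 with 12% methanol. Levels in ng/g, mean ± SEM.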

For series [9], the system named is Mus musculus. Put plainly: Increase in ratio of 5-hydroxyindole-3-acetic acid to 5-hydroxytryptamine level in Kunming mouse frontal cortex at 40 mg/kg, po treated for 7 days by HPLC-ECD analysis. It is filed as functional, organism-based. The essentials:
as §3

The next series deals with Rattus norvegicus. Description: Toxicity in Sprague-Dawley rat assessed as irritation at 2000 mg/kg, po measured over 4 hrs. In kind it is organism-based. Conditions: in vivo. A digest of the protocol: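 Acute oral toxicity run per OECD 425 in adult SD rats (180–220 g). Six animals per group: vehicle control (0.5% CMC-Na, oral), male rats and female rats each dosed orally at 2000 mg/kg. Animals were watched continuously for the first 4 h for behavior, breathing, cutaneous signs (irritation, ulceration, caustic injury, skin rashes), sensory nervous and gastrointestinal effects. Later checks were hourly for 24 h, then every 6 h for 48 h.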

Series [10] can be described thus: Drug metabolism in Sprague-Dawley rat feces assessed as (2S,3S,4S,5R,6S)-6-(5,5'-diallyl-2'-methoxybiphenyl-2-yloxy)-3,4,5-trihydroxytetrahydro-2H-pyran-2-carboxylic acid formation at 100 mg/kg, po by UPLC-IT-TOF-MS analysis. It is filed as ADME, organism-based. As to conditions: in vivo. A digest of the protocol: as §1
A short description of series [11]: Drug metabolism in Sprague-Dawley rat feces assessed as (2R,2'R,3S,3'S,4S,4'S,5R,5'R,6S,6'S)-6,6'-(5,5'-diallylbiphenyl-2,2'-diyl)bis(oxy)bis(2-(hydroxymethyl)tetrahydro-2H-pyran-3,4,5-triol) formation at 100 mg/kg, po by UPLC-IT-TOF-MS analysis. It is filed as ADME, organism-based. Conditions: in vivo. The essentials: as §1
Series [12] is described as follows: Drug metabolism in Sprague-Dawley rat feces assessed as 2S,3S,4S,5R,6S)-6-(5,5'-diallyl-2'-((2S,3R,4S,5S,6R)-3,4,5-trihydroxy-6-(hydroxymethyl)tetrahydro-2H-pyran-2-yloxy)biphenyl-2-yloxy)-3,4,5-trihydroxytetrahydro-2H-pyran-2-carboxylic acid formation at 100 mg/kg, po by UPLC-IT-TOF-MS analysis. Conditions: in vivo. In kind it is ADME, organism-based. The essentials:
as §1

Series [13] deals with Mus musculus. Put plainly: Increase in 4-hydroxy-3-methoxyphenylacetic acid level in Kunming mouse thalamus at 40 mg/kg, po treated for 7 days by HPLC-ECD analysis. It is filed as functional, organism-based. The essentials:
as §3

A short description of series [14]: Drug metabolism in Sprague-Dawley rat plasma assessed as 5,5'-diallyl-2'-hydroxybiphenyl-2-yl hydrogen sulfate formation at 100 mg/kg, po by UPLC-IT-TOF-MS analysis. In kind it is ADME, organism-based. Conditions: in vivo. The essentials: as §2

For `C=CCc1ccc(O)c(-c2cc(CC=C)ccc2O[C@@H]2O[C@H](CO)[C@@H](O)[C@H](O)[C@H]2O)c1`, the Drug metabolism entry is given as “Metabolite_Notdetected” in series [1]; “Metabolite_Notdetected” in series [2]; “Metabolite_Notdetected” in [3]; “Metabolite_Detected” in series [5]; “Metabolite_Detected” in series [6]; “Metabolite_Notdetected” in series [7]. Moreover, the Drug metabolism result in series [10] was “Metabolite_Notdetected”; in [11] it was “Metabolite_Detected”; in [12], “Metabolite_Detected”; in [14], “Metabolite_Notdetected”. The Activity was 151% in [4] and “Non-Toxic” in the series on Rattus norvegicus. In the series with Mus musculus [8], the result was inactive. Further, the result with Mus musculus [9] and with Mus musculus [13] was Active.

For the origin of these results see ChEMBL document CHEMBL4270555, “Synthesis and biological evaluation of magnolol derivatives as melatonergic receptor agonists with potential use in depression” (Eur J Med Chem, 2018).
